Measured values as given in ChEMBL document CHEMBL1811848 (Bioorg Med Chem Lett, 2011).
Calls of active or inactive are those of the source. No cut-off for these calls is given here.

Experiments:
[1] = molecular target: T1, Peroxisome proliferator-activated receptor gamma (Homo sapiens) (UniProt P37231); assay: Transactivation of human PPARgamma expressed in human HepG2 cells co-transfected with PPRE3-TK-Luc by luciferase reporter gene assay relative to Rosiglitazone; format: cell-based
T1 sequence (whole entry): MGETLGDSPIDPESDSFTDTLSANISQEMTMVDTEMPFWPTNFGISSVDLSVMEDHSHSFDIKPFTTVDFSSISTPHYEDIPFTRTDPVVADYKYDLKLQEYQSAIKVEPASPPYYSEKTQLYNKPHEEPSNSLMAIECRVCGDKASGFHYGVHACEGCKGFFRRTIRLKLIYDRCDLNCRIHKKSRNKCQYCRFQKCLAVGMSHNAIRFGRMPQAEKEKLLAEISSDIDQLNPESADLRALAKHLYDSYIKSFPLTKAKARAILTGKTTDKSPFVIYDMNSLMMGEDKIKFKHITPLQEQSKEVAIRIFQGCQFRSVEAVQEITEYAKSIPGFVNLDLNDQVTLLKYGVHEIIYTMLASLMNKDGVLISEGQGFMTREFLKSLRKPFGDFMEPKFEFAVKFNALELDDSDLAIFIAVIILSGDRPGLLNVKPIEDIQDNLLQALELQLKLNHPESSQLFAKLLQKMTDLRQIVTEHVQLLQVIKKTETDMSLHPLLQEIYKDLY
In short: (§1)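 Same HepG2 hPPARα or hPPARγ / PPRE3-TK-luc luciferase transactivation assay. Efficacy expressed as percent of maximal response, normalized to 100% for the reference agonist: WY-14643 for α, rosiglitazone for γ.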

[2] = tested on: Mus musculus; assay: Antihyperglycemic activity in db/db mouse assessed as reduction in glucose level at 3 mg/kg/day, po administered for 6 days relative to control; format: functional; set-up: scale not given: the % may be the effect or the level left
In short: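 Male db/db mice aged 6–8 weeks were dosed orally once daily for 6 days. Plasma glucose was then measured and expressed as % change versus vehicle-treated controls.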

[3] = tested on: Mus musculus; assay: Reduction in serum triglyceride level in Swiss albino mouse at 10 mg/kg, po administered for 6 days relative to control; format: functional; set-up: scale not given: the % may be the effect or the level left
In short: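 Male Swiss albino mice aged 6–8 weeks were given 10 mg/kg/day orally for 6 days. Serum triglyceride was expressed as % change versus vehicle controls, mean of n = 6.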

[4] = molecular target: T2, Peroxisome proliferator-activated receptor alpha (Homo sapiens) (UniProt Q07869); assay: Transactivation of human PPARalpha expressed in human HepG2 cells co-transfected with PPRE3-TK-Luc by luciferase reporter gene assay relative to WY14643; format: cell-based; in short: as §1
T2 sequence (whole entry): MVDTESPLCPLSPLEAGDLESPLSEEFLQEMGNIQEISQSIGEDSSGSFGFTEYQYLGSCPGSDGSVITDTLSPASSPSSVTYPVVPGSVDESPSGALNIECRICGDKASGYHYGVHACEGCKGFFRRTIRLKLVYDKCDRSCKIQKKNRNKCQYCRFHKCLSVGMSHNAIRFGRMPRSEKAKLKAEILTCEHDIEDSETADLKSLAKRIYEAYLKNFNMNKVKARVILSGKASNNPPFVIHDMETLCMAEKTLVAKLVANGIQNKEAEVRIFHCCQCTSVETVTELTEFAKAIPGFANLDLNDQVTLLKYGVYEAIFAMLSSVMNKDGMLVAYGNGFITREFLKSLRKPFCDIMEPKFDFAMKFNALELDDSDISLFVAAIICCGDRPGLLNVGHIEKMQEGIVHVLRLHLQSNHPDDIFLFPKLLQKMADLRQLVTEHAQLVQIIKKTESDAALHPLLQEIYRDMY

[5] = molecular target: T3, Peroxisome proliferator-activated receptor delta (Homo sapiens) (UniProt Q03181); assay: Transactivation of human PPARdelta expressed in human HepG2 cells co-transfected with PPRE3-TK-Luc by luciferase reporter gene assay; format: cell-based
T3 sequence (whole entry): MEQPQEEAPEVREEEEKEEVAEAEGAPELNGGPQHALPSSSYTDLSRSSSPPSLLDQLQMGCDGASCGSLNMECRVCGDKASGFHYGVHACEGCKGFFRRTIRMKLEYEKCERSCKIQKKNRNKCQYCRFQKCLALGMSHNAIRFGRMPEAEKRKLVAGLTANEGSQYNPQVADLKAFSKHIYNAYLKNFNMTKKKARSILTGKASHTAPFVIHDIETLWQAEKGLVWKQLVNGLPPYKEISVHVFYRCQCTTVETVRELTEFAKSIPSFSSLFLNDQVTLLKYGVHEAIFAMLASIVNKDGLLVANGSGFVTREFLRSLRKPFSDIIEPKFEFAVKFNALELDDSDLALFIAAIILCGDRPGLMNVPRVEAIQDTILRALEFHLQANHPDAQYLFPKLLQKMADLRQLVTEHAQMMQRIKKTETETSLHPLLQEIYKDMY
In short: (§2)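 HepG2 cells transfected with pSG5 vector carrying hPPARα, hPPARγ or hPPARδ cDNA, co-transfected with PPRE3-TK-luc. Firefly luciferase activity measured with a commercial kit. β-galactosidase activity read on an ELISA reader. Controls: WY14643 (α), rosiglitazone (γ), GW501516 (δ).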

[6] = molecular target: T4, Peroxisome proliferator-activated receptor gamma (Homo sapiens, UniProt P37231); assay: Transactivation of human PPARgamma expressed in human HepG2 cells co-transfected with PPRE3-TK-Luc by luciferase reporter gene assay; format: cell-based; in short: as §2
T4 sequence (P37231 whole entry): T1 sequence (whole entry)

[7] = molecular target: T5, Peroxisome proliferator-activated receptor alpha (Homo sapiens, UniProt Q07869); assay: Transactivation of human PPARalpha expressed in human HepG2 cells co-transfected with PPRE3-TK-Luc by luciferase reporter gene assay; format: cell-based
T5 sequence (Q07869 whole entry): T2 sequence (whole entry)

Structure (SMILES) | Emax [1] [%] | Emax [4] [%] | Activity [5] | EC50 [6] [nM] | EC50 [7] [nM] | Activity [2] [%] | Activity [3] [%]
CCO[C@@H](Cc1ccc(OCCc2nc(-c3sccc3C)oc2C)cc1)C(=O)O | 192 | 96 | inactive | 0.0001 | – | – | 67
CCO[C@@H](Cc1ccc(OCCc2nc(-c3ccc(-c4ccccc4)s3)oc2C)cc1)C(=O)O | – | – | inactive | 4.5 | 22 | – | 62
CCO[C@@H](Cc1ccc(OCc2nc(-c3ccsc3)oc2C)cc1)C(=O)O | 99 | 147 | inactive | 2.7 | 3 | – | 70
CCO[C@@H](Cc1ccc(OCc2nc(-c3sccc3C)oc2C)cc1)C(=O)O | 88 | 106 | inactive | 0.0003 | – | – | 72
CCO[C@@H](Cc1ccc(OCCc2nc(-c3cccs3)oc2C)cc1)C(=O)O | 104 | 126 | inactive | 0.05 | 0.1 | – | 78
CCO[C@@H](Cc1ccc(OCCc2ccc(OS(C)(=O)=O)cc2)cc1)C(=O)O [TESAGLITAZAR] | – | – | – | – | – | 55 | –

Further compounds by falling EC50 [6], results first:

Emax [1] [%] | Emax [4] [%] | Activity [5] | EC50 [6] [nM] | EC50 [7] [nM] | Structure (SMILES) | Activity [2] [%] | Activity [3] [%]
104 | 93 | inactive | 3 | 20 | CCO[C@@H](Cc1ccc(OCc2nc(-c3ccc(-c4ccccc4)s3)oc2C)cc1)C(=O)O | – | 57
87 | 114 | inactive | 0.6 | 1.9 | CCO[C@@H](Cc1ccc(OCCc2nc(-c3ccsc3)oc2C)cc1)C(=O)O | – | 62
107 | 134 | inactive | 0.0015 | 0.026 | CCO[C@@H](Cc1ccc(OCc2nc(-c3cccs3)oc2C)cc1)C(=O)O | – | 72
120 | 151 | inactive | 0.0002 | – | CCO[C@@H](Cc1ccc(OCc2nc(-c3ccc(C)s3)oc2C)cc1)C(=O)O | 67 | 69
